The record followed here is ChEMBL document CHEMBL3627681, “Synthesis and biological evaluation of 1,3-diaryl pyrazole derivatives as potential antibacterial and anti-inflammatory agents” (2015).

Assay [1] deals with Escherichia coli. Kind of assay: Antibacterial activity against Escherichia coli CCARM 1356 after 24 hrs by two-fold serial dilution method. The format is functional. Particulars: CCARM 1356, 24 h. Put shortly: (§1)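 Broth microdilution in Mueller-Hinton broth over final concentrations of 64–0.5. Bacteria were grown to mid-log phase and diluted 1000-fold, then inoculated at 10⁵ CFU/mL. Compounds were dissolved in DMSO, with final DMSO at most 0.05%. Plates were incubated 24 h at 37 °C and growth read as absorbance at 650 nm. MIC is the concentration giving complete growth inhibition. Three independent runs.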

Assay [2] has as its system Pseudomonas aeruginosa. Nature of the assay: Antibacterial activity against Pseudomonas aeruginosa 2004 after 24 hrs by two-fold serial dilution method. The format is functional. The settings on record: Pseudomonas aeruginosa, 2004, 24 h. Put shortly:
as §1

Another assay relates to Candida albicans. Nature of the assay: Antifungal activity against Candida albicans 7535 by two-fold serial dilution method. Format: functional.
For assay [3], the system named is Staphylococcus aureus. Nature of the assay: Ratio of moxifloxacin MIC to compound MIC for quinolone-resistant Staphylococcus aureus CCARM 3505 after 24 hrs by two-fold serial dilution method. Format: functional.
Assay [4] concerns Staphylococcus aureus. Nature of the assay: Ratio of gatifloxacin MIC to compound MIC for quinolone-resistant Staphylococcus aureus CCARM 3519 after 24 hrs by two-fold serial dilution method. The format is functional.
Assay [5] deals with Staphylococcus aureus. Kind of assay: Antibacterial activity against Staphylococcus aureus RN4220 after 24 hrs by two-fold serial dilution method. The format is functional. Particulars: RN4220, 24 h. Put shortly: (§2)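 Broth microdilution in Mueller-Hinton broth. Bacteria grown to mid-log phase, diluted 1000-fold, and inoculated at 10⁵ CFU/mL. Test compounds in DMSO, final DMSO not above 0.05%, final concentrations 64-0.5 µg/mL. Incubation 24 h at 37 °C, growth read as absorbance at 650 nm. MIC taken as the lowest concentration giving complete growth inhibition. Run three times.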

Assay [6] concerns Staphylococcus aureus. Kind of assay: Antibacterial activity against Staphylococcus aureus 209 after 24 hrs by two-fold serial dilution method. The settings on record: Staphylococcus aureus, 209, 24 h. Format: functional. The method in brief: as §2
The subject of assay [7] is Staphylococcus aureus. Nature of the assay: Ratio of gatifloxacin MIC to compound MIC for quinolone-resistant Staphylococcus aureus CCARM 3505 after 24 hrs by two-fold serial dilution method. Format: functional.
The test system of assay [8] is Staphylococcus aureus. Nature of the assay: Ratio of moxifloxacin MIC to compound MIC for quinolone-resistant Staphylococcus aureus CCARM 3519 after 24 hrs by two-fold serial dilution method. Format: functional.
For assay [9], the system named is Staphylococcus aureus. Kind of assay: Antibacterial activity against Staphylococcus aureus 503 after 24 hrs by two-fold serial dilution method. The format is functional. The settings on record: Staphylococcus aureus, 503, 24 h. Put shortly: as §2
The subject of assay [10] is Staphylococcus aureus. Kind of assay: Antibacterial activity against methicillin-resistant Staphylococcus aureus CCARM 3167 after 24 hrs by two-fold serial dilution method. The format is functional. Particulars: CCARM 3167, 24 h. Put shortly:
as §2

Assay [11] relates to Escherichia coli. Nature of the assay: Antibacterial activity against Escherichia coli KCTC 1924 after 24 hrs by two-fold serial dilution method. The format is functional. The settings on record: KCTC 1924, 24 h. The method in brief: as §1
The next assay deals with Streptococcus mutans. Kind of assay: Antibacterial activity against Streptococcus mutans 3065 after 24 hrs by two-fold serial dilution method. The format is functional. Particulars: Streptococcus mutans, 3065, 24 h. Put shortly: as §1
Assay [12] deals with Pseudomonas aeruginosa. Kind of assay: Antibacterial activity against Pseudomonas aeruginosa 2742 after 24 hrs by two-fold serial dilution method. Format: functional. Particulars: Pseudomonas aeruginosa, 2742, 24 h. The method in brief: as §1
The test system of assay [13] is Staphylococcus aureus. Kind of assay: Antibacterial activity against quinolone-resistant Staphylococcus aureus CCARM 3519 after 24 hrs by two-fold serial dilution method. The format is functional. Particulars: CCARM 3519, 24 h. Put shortly: as §2
Assay [14] has as its system Staphylococcus aureus. Nature of the assay: Antibacterial activity against methicillin-resistant Staphylococcus aureus CCARM 3506 after 24 hrs by two-fold serial dilution method. Particulars: CCARM 3506, 24 h. The format is functional. Put shortly: as §2
A further assay deals with Salmonella typhimurium. Kind of assay: Antibacterial activity against Salmonella typhimurium 2421 after 24 hrs by two-fold serial dilution method. Format: functional, Salmonella enterica subsp. enterica serovar Typhimurium. The settings on record: Salmonella enterica, 2421, 24 h. Put shortly:
as §1

Assay [15] relates to Escherichia coli. Nature of the assay: Ratio of moxifloxacin MIC to compound MIC for Escherichia coli CCARM 1356 after 24 hrs by two-fold serial dilution method. Format: functional.
The next assay deals with Mus musculus. Kind of assay: Antiinflammatory activity in mouse assessed as inhibition of xylene-induced ear edema at 50 mg/kg, ip administered 30 mins before xylene challenge relative to control. Format: functional. The method in brief:
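Mice received compound freshly dissolved in DMSO, 50 mg/kg ip at 0.05 mL/20 g body weight; vehicle controls got DMSO alone. After 30 min, 20 µL xylene was applied to the right ear. After a further 30 min, 7 mm plugs were cut from treated and untreated ears and edema taken as their weight difference. Result is % edema reduction versus vehicle controls.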

Assay [16] concerns Staphylococcus aureus. Kind of assay: Antibacterial activity against quinolone-resistant Staphylococcus aureus CCARM 3505 after 24 hrs by two-fold serial dilution method. Particulars: CCARM 3505, 24 h. The format is functional. Put shortly:
as §2

The test system of assay [17] is Staphylococcus aureus. Nature of the assay: Ratio of norfloxacin MIC to compound MIC for methicillin-resistant Staphylococcus aureus CCARM 3506 after 24 hrs by two-fold serial dilution method. The format is functional.
The test system of assay [18] is Staphylococcus aureus. Nature of the assay: Ratio of oxacillin MIC to compound MIC for methicillin-resistant Staphylococcus aureus CCARM 3506 after 24 hrs by two-fold serial dilution method. Format: functional.
The test system of assay [19] is Escherichia coli. Kind of assay: Ratio of gatifloxacin MIC to compound MIC for Escherichia coli CCARM 1356 after 24 hrs by two-fold serial dilution method. Format: functional.

Converted amounts (≈) assume the structure as drawn.

The term MIC denotes the lowest concentration that inhibits growth of the organism. As usually defined, the inhibition in vivo is the relative decrease from the control value, in per cent. For `N=C(N)N/N=C/c1cn(-c2ccc([N+](=O)[O-])cc2[N+](=O)[O-])nc1-c1ccc(Cl)cc1`, the MIC against Escherichia coli [1] was 8 µg/mL (≈ 18.7 µM); with Pseudomonas aeruginosa [2], above 64 µg/mL; against Candida albicans it was 2 µg/mL (≈ 4.66 µM); with Staphylococcus aureus [5], 2 µg/mL (≈ 4.66 µM); against Staphylococcus aureus [6] it was 2 µg/mL (≈ 4.66 µM); in the assay with Staphylococcus aureus [9] it was 2 µg/mL (≈ 4.66 µM). For the same compound, the MIC against Staphylococcus aureus [10] was 2 µg/mL (≈ 4.66 µM); with Escherichia coli [11], 2 µg/mL (≈ 4.66 µM); in the assay on Streptococcus mutans, 4 µg/mL (≈ 9.33 µM); against Pseudomonas aeruginosa [12] it was above 64 µg/mL; against Staphylococcus aureus [13] it was 2 µg/mL (≈ 4.66 µM); against Staphylococcus aureus [14] it was 2 µg/mL (≈ 4.66 µM). Moreover, the MIC was determined as 4 µg/mL (≈ 9.33 µM) in the assay with Salmonella typhimurium and 2 µg/mL (≈ 4.66 µM) in the assay on Staphylococcus aureus [16]. For the same compound, the Ratio with Staphylococcus aureus [3] worked out at 2; in the assay with Staphylococcus aureus [4], 2; in the assay on Staphylococcus aureus [7], 4; in the assay on Staphylococcus aureus [8], 2; in the assay with Escherichia coli [15] it was 16. In addition, the inhibition in vivo at 50 mg/kg with Mus musculus was 71.5%.

Consider `N=C(N)N/N=C/c1cn(-c2ccc([N+](=O)[O-])cc2[N+](=O)[O-])nc1-c1cccc(Br)c1`, for which the MIC in the assay on Escherichia coli [1] is 4 µg/mL (≈ 8.45 µM); with Pseudomonas aeruginosa [2], above 64 µg/mL; against Candida albicans, 1 µg/mL (≈ 2.11 µM); in the assay with Staphylococcus aureus [5], 1 µg/mL (≈ 2.11 µM); against Staphylococcus aureus [6], 2 µg/mL (≈ 4.23 µM); against Staphylococcus aureus [9], 2 µg/mL (≈ 4.23 µM). In addition, the minimal inhibitory concentration (MIC) in the assay on Staphylococcus aureus [10] is 1 µg/mL (≈ 2.11 µM); in the assay with Escherichia coli [11], 2 µg/mL (≈ 4.23 µM); with Streptococcus mutans, 4 µg/mL (≈ 8.45 µM); in the assay on Pseudomonas aeruginosa [12], above 64 µg/mL; with Staphylococcus aureus [13] it was 2 µg/mL (≈ 4.23 µM); in the assay with Staphylococcus aureus [14] it was 1 µg/mL (≈ 2.11 µM). For the same compound, the minimal inhibitory concentration (MIC) against Salmonella typhimurium was found to be 4 µg/mL (≈ 8.45 µM); with Staphylococcus aureus [16], 2 µg/mL (≈ 4.23 µM). Also, the Ratio in the assay on Staphylococcus aureus [17] amounted to 4; in the assay on Staphylococcus aureus [3], 2; with Staphylococcus aureus [18], 64; in the assay on Staphylococcus aureus [4], 2; with Staphylococcus aureus [7], 4; in the assay with Staphylococcus aureus [8] it was 2. Besides, the Ratio in the assay with Escherichia coli [19] stood at 4. Also, the inhibition in vivo at 50 mg/kg with Mus musculus was 81.7%.

In the case of `N=C(N)N/N=C/c1cn(-c2ccc([N+](=O)[O-])cc2[N+](=O)[O-])nc1-c1cccc(Cl)c1`, the minimum inhibitory concentration (MIC) was 4 µg/mL (≈ 9.33 µM) in the assay with Escherichia coli [1]; above 64 µg/mL in the assay on Pseudomonas aeruginosa [2]; 1 µg/mL (≈ 2.33 µM) in the assay with Candida albicans; 1 µg/mL (≈ 2.33 µM) in the assay with Staphylococcus aureus [5]; 2 µg/mL (≈ 4.66 µM) in the assay with Staphylococcus aureus [6]; 2 µg/mL (≈ 4.66 µM) with Staphylococcus aureus [9]. Besides, the minimum inhibitory concentration (MIC) against Staphylococcus aureus [10] is 2 µg/mL (≈ 4.66 µM); with Escherichia coli [11], 2 µg/mL (≈ 4.66 µM); in the assay with Streptococcus mutans it was 4 µg/mL (≈ 9.33 µM); with Pseudomonas aeruginosa [12] it was above 64 µg/mL; in the assay with Staphylococcus aureus [13] it was 2 µg/mL (≈ 4.66 µM); against Staphylococcus aureus [14], 1 µg/mL (≈ 2.33 µM). For the same compound, the MIC in the assay with Salmonella typhimurium worked out at 4 µg/mL (≈ 9.33 µM); against Staphylococcus aureus [16], 2 µg/mL (≈ 4.66 µM). In addition, the Ratio was 4 in the assay on Staphylococcus aureus [17]; 2 in the assay with Staphylococcus aureus [3]; 64 in the assay with Staphylococcus aureus [18]; 2 in the assay with Staphylococcus aureus [4]; 4 in the assay on Staphylococcus aureus [7]; 2 in the assay on Staphylococcus aureus [8]. Also, the Ratio with Escherichia coli [19] is listed as 4. Moreover, the inhibition in vivo at 50 mg/kg in the assay with Mus musculus worked out at 82.4%.
